High-throughput results: PubChem BioAssay, several laboratories
Compounds with a hit are over-represented: about 1.7% of the library has one in this group of screens.
PfGluPho inh: PfG6PD (Plasmodium falciparum) enzyme inhibition; 350,000 compounds, 0.78% hits; PfGluPho enzyme, NADPH resazurin-diaphorase fluorescence; AID 504690; inhibition, % at 20 µM;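 active = inhibition reaching at least a set limit at 20 µM in the primary screen, cut at about 59% in these data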;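 note: 0% = DMSO wells with substrate and 100% = DMSO wells lacking glucose-6-phosphate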
CXCR6 inh: CXCR6 (human) receptor inhibition; CHO-K1 PathHunter CXCR6 beta-arrestin, luminescence; inhibition, % at 20 µM; 360,000 compounds, 0.36% hits; AID 602244; in the data active = inhibition above about 34%, passing the limit was not always enough;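 note: antagonist mode with CXCL16 agonist at 10 nM final; 0% = 10 nM CXCL16 with DMSO and 100% = unstimulated wells without agonist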
Target sequence (O00574 whole entry, looked up): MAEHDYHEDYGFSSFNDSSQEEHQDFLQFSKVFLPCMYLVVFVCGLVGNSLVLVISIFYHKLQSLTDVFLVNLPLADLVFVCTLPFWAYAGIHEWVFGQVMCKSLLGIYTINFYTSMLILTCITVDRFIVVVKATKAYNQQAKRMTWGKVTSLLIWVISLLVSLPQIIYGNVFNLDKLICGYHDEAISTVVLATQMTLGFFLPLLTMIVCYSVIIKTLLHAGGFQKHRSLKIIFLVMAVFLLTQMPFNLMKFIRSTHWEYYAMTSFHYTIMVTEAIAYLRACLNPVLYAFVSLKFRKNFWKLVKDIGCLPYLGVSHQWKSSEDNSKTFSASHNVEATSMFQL
APJ agonist: agonists of human APJ apelin receptor; 330,000 compounds, 0.11% hits; P35414; AID 2520; CHO-K1 APJ PathHunter beta-arrestin, luminescence; 0% DMSO wells, 100% apelin; activation, % at 20 µM;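 active = activation more than six SD over the plate average, tested at 20 µM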;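 note: 0% = DMSO alone and 100% = apelin-13 at 10 nM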
Target sequence (P35414 whole entry, looked up): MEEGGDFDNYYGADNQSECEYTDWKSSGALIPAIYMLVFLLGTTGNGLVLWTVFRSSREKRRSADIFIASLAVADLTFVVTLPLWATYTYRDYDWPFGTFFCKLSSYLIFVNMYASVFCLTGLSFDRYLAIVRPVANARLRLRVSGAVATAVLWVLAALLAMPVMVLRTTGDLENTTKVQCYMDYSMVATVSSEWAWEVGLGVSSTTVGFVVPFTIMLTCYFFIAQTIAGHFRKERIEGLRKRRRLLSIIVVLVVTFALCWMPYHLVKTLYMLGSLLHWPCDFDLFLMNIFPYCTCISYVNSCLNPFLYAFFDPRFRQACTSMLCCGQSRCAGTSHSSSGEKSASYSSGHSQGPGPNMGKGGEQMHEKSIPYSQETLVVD
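assay system = CHO-K1 APJ beta-arrestin complementation cell line | input = cell density 1000 per well | dosing = compound 20 µM once, DMSO 1% | timing = compound 90 min 25 °C, reagent 1 h | measured by = luminescence from split beta-galactosidase complementation, Galacton Star/Emerald II substrate | read-out basis = APJ agonist activity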
APJ antag: antagonists of human APJ apelin receptor; P35414; CHO-K1 APJ beta-arrestin complementation, luminescence; inhibition, % at 20 µM; 330,000 compounds, 0.32% hits;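 active = inhibition above about 40% at 20 µM, limit read from the data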;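 note: cells challenged with 10 nM apelin-13 agonist together with compound; plate controls were apelin-13 plus DMSO wells for no effect and DMSO wells lacking apelin-13 for full effect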
B2AR ag: agonists of human beta-2 adrenergic receptor inducing internalization. AID 504454. Am2.2-beta2AR cells, FAP receptor internalization, flow cytometry. response, % (no concentration beside the values). 340,000 compounds, 0.43% hits. P07550;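 active = response above a set limit, near 3 SD of response in nonfluorescent compounds, cut at about 42% in these data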
CCR6 antag: CCR6 (human) receptor antagonism | P51684 | CHO-K1 CCR6 PathHunter beta-arrestin, luminescence, CCL20-stimulated | inhibition, % at 20 µM | 340,000 compounds, 0.49% hits | AID 493098;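 active = compounds whose inhibition of the agonist-driven luminescence signal at 20 µM reaches about 50%, limit read from the data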;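 note: cells stimulated with CCL20 at 14 nM final; plate controls were DMSO with CCL20 for no effect and DMSO without agonist for full effect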
PfGluPho conf: confirmation of Plasmodium falciparum G6PD inhibitors | 2,400 compounds, 34% hits | shares compounds with PfGluPho inh | AID 504753 | inhibition, % at 20 µM | recombinant PfGluPho, NADPH-diaphorase-resazurin fluorescence;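 active = inhibition of at least 50% at 20 µM in any single replicate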;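 note: 0% = DMSO with substrate and 100% = DMSO lacking glucose-6-phosphate substrate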
Diaph ctr 10uM: counter-screen for P. falciparum G6PD inhibitors: diaphorase inhibitors, oxidizers. 820 compounds, 39% hits. inhibition, % at 20 µM. shares compounds with PfGluPho inh. diaphorase-coupled resazurin reduction, fluorescence, NADPH 10 uM;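 active = average inhibition reaching 50% or more with the compound at 20 µM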;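 note: resorufin red fluorescence formed as diaphorase reduces resazurin using NADPH; 0% = DMSO with enzyme and 100% = DMSO without enzyme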
Diaph ctr 30uM: counter-screen for P. falciparum G6PD inhibitors: diaphorase inhibitors, oxidizers; shares compounds with PfGluPho inh; Diaphorase/resazurin coupled assay, resorufin fluorescence, 30 uM NADPH; inhibition, % at 20 µM; 820 compounds, 29% hits;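 active = inhibition averaging 50% or more, tested at 20 µM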;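 note: 0% = DMSO with enzyme and 100% = DMSO wells lacking diaphorase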
Numbers without * were called inactive; nt = no result shown.

SMILES	PfGluPho inh	CXCR6 inh	APJ agonist	APJ antag	B2AR ag	CCR6 antag	PfGluPho conf	others
COc1cc(C(=O)Nc2cccc(S(=O)(=O)N3CCCC3)c2)cc(OC)c1C	60.3*	14.0	1.4	-38.6	0.9	1.3	-8.3
CC(=O)Oc1ccc(-c2csc(Nc3ccc(S(N)(=O)=O)cc3)n2)cc1	61.5*	-15.9	8.1	-31.1	11.0	-1.1	11.3
COc1ccccc1-n1c(SCC(=O)NC(C)(C)C)nc(O)cc1=O	-2.3	0.2	0.6	11.0	-7.9	-0.4	nt
O=C(NCc1cccnc1)c1ccc(-c2ccc(Cl)cc2)o1	-7.0	3.0	-1.9	0.1	4.5	4.9	nt
CC(=O)c1cccc(NC2c3ccccc3C(=O)N2Cc2ccco2)c1 (stereo unspecified)	-17.3	-7.2	0.4	9.6	-6.4	6.2	nt
Cn1c2nc(=O)n(-c3ccccc3)c(=O)c-2nc2c1CCCC2	80.8*	-7.6	nt	nt	nt	nt	48.6
O=C(Nc1ccc(N2CCCC2)c(Cl)c1)c1ccc(Br)o1	59.5*	1.3	-1.2	1.6	3.7	6.7	4.2
CN1C(=O)[C@H]2[C@@H](c3ccc(C(F)(F)F)cc3)N[C@]3(CCCN(Cc4cccn4C)C3=O)[C@H]2C1=O	5.8	0.5	nt	nt	nt	nt	nt
Fc1ccc(C[n+]2csc3ccccc32)cc1	63.8*	-2.1	-1.1	-10.6	6.4	1.5	30.8
Nc1nc2ccccc2n1/N=C/c1ccc(Br)cc1	65.8*	2.2	-2.8	2.9	-17.4	0.4	-3.8
O=c1oc2ccccc2c(N2CCCC2)c1CN1CCCC1	-13.4	2.5	4.4	-32.4	-9.8	-4.9	nt
O=C(/C=C/c1ccccc1)Nc1cccc(S(=O)(=O)Nc2ccccc2F)c1	71.2*	-7.3	-1.3	19.3	3.0	34.5	45.6
O=C(Nc1ccc(N2CCCC2)c(Cl)c1)c1ccc2c(c1)OCCO2	67.4*	1.8	4.3	-18.5	5.9	13.2	9.5
O=C1C(SCCO)=C(SCCO)C(=O)c2ccccc21	118.7*	102.8*	18.9	23.8	-48.3	107.7*	107.0*	Diaph ctr 10uM=86.8*;Diaph ctr 30uM=84.3*
CCc1ccc(Nc2nnc(SCC(=O)Nc3sccc3C(N)=O)s2)cc1	67.3*	-4.8	-0.7	-7.1	16.8	-2.4	7.0
CCOC(=O)c1c(NC(=O)C(Sc2ccccc2)c2ccccc2)sc(C(=O)N(C)C)c1C (stereo unspecified)	78.7*	17.1	0.4	5.1	1.6	15.4	0.3
O=C(O)CSc1cc(NS(=O)(=O)c2cccc([N+](=O)[O-])c2)c2ccccc2c1O	106.4*	7.5	nt	nt	7.0	20.2	89.0*	Diaph ctr 10uM=51.3*;Diaph ctr 30uM=40.8
Cc1cc(C)c(NC(=S)NCC2CCN(C(C)c3ccccc3)C2)c(C)c1 (stereo unspecified)	84.5*	-1.8	-7.0	1.6	11.7	16.8	75.7*	Diaph ctr 10uM=0.3;Diaph ctr 30uM=-2.5
Cn1c(Nc2ccc(Cl)cc2)cc(=O)n(C)c1=O	-12.5	-3.0	2.7	-20.1	-8.9	16.5	nt
COc1ccc(S(=O)(=O)N2CCOCC2)cc1NC(=O)COc1ccccc1OC	-3.4	-5.5	4.5	13.1	2.8	2.0	nt
COC(=O)c1ccc(COC(=O)c2ccc(CS(=O)(=O)c3ccc(C)cc3)cc2)cc1	-2.2	6.4	2.4	-8.3	8.6	-3.4	nt
CCc1cc2c(=O)c(-c3nc(C)cs3)coc2cc1O	76.0*	4.7	-2.2	3.7	5.7	7.9	29.6
O=C(O)CCCC(=O)N1CCC(C(O)(c2ccccc2)c2ccccc2)CC1	-13.5	7.1	-0.3	6.0	-0.3	11.1	nt
COc1ccc(-c2cc(C(F)(F)F)nc(SCC(=O)N3CCOCC3)n2)cc1OC	13.8	3.9	0.3	17.9	-8.1	9.2	nt
COCCN(CCOC)Cc1c(O)ccc2c1O/C(=C\c1ccc(C)o1)C2=O	62.9*	0.0	-1.4	-11.9	0.5	10.9	8.3
SMILES	PfGluPho inh	CXCR6 inh	APJ agonist	APJ antag	B2AR ag	CCR6 antag	PfGluPho conf	others
Fc1cc(Cl)cc2ccc(-c3ccccc3)nc12	nt	-8.7	nt	nt	nt	nt	nt
Cc1ccc(S(=O)(=O)N2CCN(C(=O)/C=C/c3ccccc3)CC2)cc1C	0.7	0.2	0.0	20.1	-1.4	7.5	nt
O=C1CCC(C(=O)N2CCN(c3ccccc3)CC2)CN1CC1CCCCC1 (stereo unspecified)	5.7	1.9	6.1	12.0	-10.0	1.4	nt
O=C(O)CCNc1cc(N2CCN(C(=O)c3ccco3)CC2)c2noc3c2c1C(=O)c1ccccc1-3	80.1*	27.7	0.5	-52.5	-2.8	27.7	23.7
O=C(Nc1ccc(N2CCOCC2)c(Cl)c1)c1ccc(Cl)cc1	99.9*	-2.0	2.1	-11.2	5.0	8.2	60.7*	Diaph ctr 10uM=50.6*;Diaph ctr 30uM=44.7
CC(NC(=O)C1CCN(S(=O)(=O)c2cccc3cccnc23)CC1)c1ccccc1 (stereo unspecified)	-9.6	7.5	2.4	-18.1	-7.5	11.8	nt
O=S(=O)(/N=S1\CC=CCN1S(=O)(=O)c1ccccc1)c1ccccc1 (stereo unspecified)	63.9*	-0.7	nt	nt	-4.0	-4.0	21.6
N#Cc1ccc2c(=O)n(-c3ccccc3)sc2c1	123.3*	6.9	nt	nt	nt	nt	108.4*	Diaph ctr 10uM=4.9;Diaph ctr 30uM=-6.1
CCCCCC1C(=O)C[C@@H]2CCN3C(=O)CCC[C@H]1[C@H]23 (stereo partly specified)	-0.6	6.8	nt	nt	1.2	14.3	nt
CC(C)(C)OC(=O)CC[C@@H](C(=O)NCCCCCCCCCCC(=O)N1CCN(C(=O)OC(C)(C)C)CC1)n1cc(CCCCCNC(=O)OC(C)(C)C)nn1	1.7	21.1	0.1	-2.7	15.1	24.3	nt
O=C(COC(=O)Cn1cnc2ccccc2c1=O)Nc1ccccc1Sc1ccc(Cl)cc1	71.1*	-2.7	2.7	1.5	4.2	13.5	37.9
COc1ccc(C(=O)C2CCCN(C(=O)Cn3nc(C)cc3C)C2)cc1F (stereo unspecified)	-0.8	-1.0	-6.3	-13.7	-8.4	0.4	nt
CCCCCCNC(=O)O[C@H]1Cn2c(=O)n(CCCCCC)c(=O)n2[C@@H]2CN(S(=O)(=O)c3ccc(C)cc3)C[C@]12O	70.6*	1.9	nt	nt	nt	nt	-14.5
